This note sets out measurements from ChEMBL document CHEMBL1148374 (J Med Chem, 2004).

A word on the IC50: it is the concentration at which inhibition is half-maximal. In general, Ki refers to the equilibrium dissociation constant of an inhibitor or competing ligand from its target. A lower Ki goes with tighter binding.

Assay [1] concerns the target Opioid receptors; mu & delta (Homo sapiens) (UniProt P41143+P35372). Kind of assay: Selectivity ratio of agonist stimulated [35S]GTP-gamma-S, binding in cloned human mu-opioid receptor versus delta-opioid receptor. Format: functional.
Assay [2] concerns the target T1, Delta-type opioid receptor (Homo sapiens, UniProt P41143). The assay can be described thus: Inverse agonist potency at cloned human opioid receptor delta 1. Format: functional.
In assay [3] the target is Opioid receptors; delta & kappa (Homo sapiens) (UniProt P41145+P41143). Kind of assay: Selectivity ratio of agonist stimulated [35S]GTP-gamma-S, binding in cloned human kappa-opioid receptor versus delta-opioid receptor. It counts as functional.
Assay [4] concerns the target Kappa-type opioid receptor (Homo sapiens) (UniProt P41145). Kind of assay: Ability to inhibit agonist-stimulated (U69,593) [35S]GTP-gamma-S, binding, using cloned human Opioid receptor kappa 1 expressed in CHO cells. Format: functional, cell-based. In short, it runs like this:
(§1)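 Agonist dose-response curves in [35S]GTPγS binding were run with and without one fixed concentration of test compound, with 10 μM GDP final. Ke = [L]/((A'/A)−1), where A' and A are agonist EC50 with and without antagonist. Mean ± SE from at least three independent experiments.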
For orientation: Binding of GTPγS marks nucleotide exchange on a G protein.

For assay [5], the target named is T1, Delta-type opioid receptor. Kind of assay: Ability to inhibit agonist-stimulated (DPDPE) [35S]GTP-gamma-S, binding, using cloned human opioid receptor delta 1 expressed in CHO cells. Format: functional, cell-based. The gist of the method: as §1
Assay [6] concerns the target T1, Delta-type opioid receptor. The assay can be described thus: Efficacy at cloned human opioid receptor delta 1, expressed as percent of basal binding.
For assay [7], the target named is Mu-type opioid receptor (Homo sapiens) (UniProt P35372). The assay can be described thus: Ability to inhibit agonist-stimulated (DAMGO) [35S]GTP-gamma-S, binding, using cloned human Opioid receptor mu 1expressed in CHO cells. Format: functional, cell-based. The gist of the method: as §1
For assay [8], the target named is T1, Delta-type opioid receptor. Kind of assay: [3H]-Cl-DPDPE competition binding assay using human cloned opioid receptor delta 1.
For assay [9], the target named is T1, Delta-type opioid receptor. Kind of assay: Inverse agonist potency at cloned human delta-opioid receptor. It counts as functional.
The target of assay [10] is T1, Delta-type opioid receptor. The assay can be described thus: Binding affinity towards opioid receptor delta 1 expressed in CHO cells was determined by using [3H]DPDPE as radioligand. It counts as cell-based.

Where a SMILES comes first, the peptide text is derived from it. [ ]: non-standard residue; d: D form. The star is where a group is joined. Tyr(Nα,Nα-allyl2) = C=CCN(CC=C)[C@@H](Cc1ccc(O)cc1)C(=O)*; Aib = CC(C)(N)C(=O)O

Sequence of Opioid receptors; mu & delta (Homo sapiens) (P35372 whole entry, looked up): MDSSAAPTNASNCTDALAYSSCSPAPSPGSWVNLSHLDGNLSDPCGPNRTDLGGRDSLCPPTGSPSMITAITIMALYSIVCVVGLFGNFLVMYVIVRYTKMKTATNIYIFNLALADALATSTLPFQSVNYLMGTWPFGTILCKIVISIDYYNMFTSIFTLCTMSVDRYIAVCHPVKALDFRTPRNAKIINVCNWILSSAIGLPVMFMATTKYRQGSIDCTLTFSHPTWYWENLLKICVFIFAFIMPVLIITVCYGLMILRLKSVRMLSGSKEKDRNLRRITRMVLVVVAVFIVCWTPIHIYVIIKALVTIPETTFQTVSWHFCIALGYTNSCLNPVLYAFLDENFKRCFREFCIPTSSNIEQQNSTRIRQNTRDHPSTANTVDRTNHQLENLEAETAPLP
Sequence of Opioid receptors; mu & delta (Homo sapiens) (P41143 whole entry, looked up): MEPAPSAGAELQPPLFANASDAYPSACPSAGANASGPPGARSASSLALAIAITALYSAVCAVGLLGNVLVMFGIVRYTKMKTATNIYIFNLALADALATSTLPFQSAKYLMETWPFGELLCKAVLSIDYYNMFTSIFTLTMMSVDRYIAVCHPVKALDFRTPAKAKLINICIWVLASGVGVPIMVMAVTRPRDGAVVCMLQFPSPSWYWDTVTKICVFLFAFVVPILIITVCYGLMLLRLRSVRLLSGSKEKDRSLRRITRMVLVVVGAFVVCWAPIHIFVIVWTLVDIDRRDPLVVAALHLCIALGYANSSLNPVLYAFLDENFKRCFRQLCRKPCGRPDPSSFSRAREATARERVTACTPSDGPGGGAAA
Sequence of Mu-type opioid receptor (Homo sapiens) (P35372 whole entry): as the sequence (P35372 whole entry, looked up) above
Sequence of Opioid receptors; delta & kappa (Homo sapiens) (P41143 whole entry, looked up): as the sequence (P41143 whole entry, looked up) above
Sequence of Opioid receptors; delta & kappa (Homo sapiens) (P41145 whole entry, looked up): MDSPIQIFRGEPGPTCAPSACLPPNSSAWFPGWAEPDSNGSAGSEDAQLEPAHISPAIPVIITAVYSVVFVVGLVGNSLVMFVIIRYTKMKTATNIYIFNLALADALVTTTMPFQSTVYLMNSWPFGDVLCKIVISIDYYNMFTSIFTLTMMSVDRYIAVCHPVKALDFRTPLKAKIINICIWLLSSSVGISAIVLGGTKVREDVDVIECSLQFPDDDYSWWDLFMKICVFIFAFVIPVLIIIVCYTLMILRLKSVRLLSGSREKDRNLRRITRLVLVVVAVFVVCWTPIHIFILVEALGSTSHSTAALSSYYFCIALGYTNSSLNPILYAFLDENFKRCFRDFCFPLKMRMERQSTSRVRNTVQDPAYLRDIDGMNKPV
T1 sequence (P41143 whole entry): as the sequence (P41143 whole entry, looked up) above
Sequence of Kappa-type opioid receptor (Homo sapiens) (P41145 whole entry): as the sequence (P41145 whole entry, looked up) above

For `CC1CN(CCCc2ccccc2)C2C[C@H](NC(=O)C3(c4ccccc4)CCCC3)CC1(c1cccc(O)c1)C2` (stereo partly drawn), the Selectivity ratio in [1] worked out at 9.5; in assay [3] it was 1.3. Besides, the IC50 in [2] was found to be 15.2 nM. Further, the results for the Ke in assay [4], in assay [5] and in assay [7] were 5.51 nM, 4.24 nM and 40.3 nM, respectively. The compound also yielded a Basal binding in [6] of 78%. This compound came in with a Ki in assay [8] of 9.3 nM.

In the case of `Cc1ccccc1/C=C/CN1CC[C@@](C)(c2cccc(O)c2)[C@@H](C)C1`, in assay [2], the IC50 was found to be 2.8 nM. In addition, the Basal binding in assay [6] is 76%.

In the case of `Oc1ccc2c3c1O[C@H]1c4[nH]c5ccccc5c4C[C@@]4(O)[C@@H](C2)N(CC2CC2)CC[C@]314`, the Ke in [4] was determined as 16.1 nM; in assay [5], 0.21 nM; in assay [7] it was 33 nM.

Take `CC1CN(CCCc2ccccc2)C2CC(NC(=O)C3(c4ccccc4)CCCC3)CC1(c1cccc(O)c1)C2` (racemic): the figures for the Selectivity ratio in assay [1] and in assay [3] were 22 and 6.4, respectively. Also, the results for the Ke in assay [4], in assay [5] and in [7] were 3.52 nM, 0.55 nM and 12.2 nM, respectively. Moreover, the IC50 in assay [9] amounted to 2.4 nM. In [8], this compound yielded a Ki of 2.1 nM.

With `CC1CN(CCCc2ccccc2)C2C[C@@H](NC(=O)C3(c4ccccc4)CCCC3)CC1(c1cccc(O)c1)C2` (single isomer, unassigned; (+)), the figures for the Selectivity ratio in [1] and in assay [3] were 58 and 119, respectively. In addition, the Ke is 17.9 nM in assay [4], 0.15 nM in assay [5] and 8.7 nM in assay [7]. In [9], the IC50 turned out to be 1.8 nM. In [8], this compound showed a Ki of 0.96 nM.

As for `C=CCN(CC=C)[C@@H](Cc1ccc(O)cc1)C(=O)NC(C)(C)C(=O)NC(C)(C)C(=O)N[C@@H](Cc1ccccc1)C(=O)N[C@@H](CC(C)C)C(=O)O` ({Tyr(Nα,Nα-allyl2)}-[Aib][Aib]FL-OH), the Selectivity ratio in [1] is 5.4; in assay [3], 43. Moreover, the values for the Ke in assay [4], in assay [5] and in assay [7] were 339 nM, 7.85 nM and 42 nM, respectively. Besides, the inhibition constant (Ki) in assay [10] amounted to 19.1 nM.
